Active and inactive are the calls of the source. The rule behind the calls is not given here.
Legend:
[1] = biological target: Ephrin type-A receptor 7 (Homo sapiens) (UniProt Q15375); experiment: Activity of human EphA7 kinase at 1 uM
How it was run: (§1)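 Single-point kinase profiling: each kinase in a 226-kinase panel tested with compound at 1 μM and ATP at 10 μM in every assay, run by an external screening service.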

[2] = biological target: Ephrin type-B receptor 1 (Homo sapiens) (UniProt P54762); experiment: Activity of human EphB1 kinase at 1 uM; how it was run: as §1
[3] = biological target: Ephrin type-B receptor 2 (Homo sapiens) (UniProt P29323); experiment: Activity of human EphB2 kinase at 1 uM; how it was run: as §1
[4] = biological target: G protein-coupled receptor kinase 5 (Homo sapiens) (UniProt P34947); experiment: Activity of human GRK5 kinase at 1 uM; how it was run: as §1
[5] = biological target: Interleukin-1 receptor-associated kinase 1 (Homo sapiens) (UniProt P51617); experiment: Activity of human IRAK1 kinase at 1 uM
[6] = biological target: Serine/threonine-protein kinase 10 (Homo sapiens) (UniProt O94804); experiment: Activity of human LOK kinase at 1 uM
Chain of Serine/threonine-protein kinase 10 (Homo sapiens) (O94804 whole entry, looked up): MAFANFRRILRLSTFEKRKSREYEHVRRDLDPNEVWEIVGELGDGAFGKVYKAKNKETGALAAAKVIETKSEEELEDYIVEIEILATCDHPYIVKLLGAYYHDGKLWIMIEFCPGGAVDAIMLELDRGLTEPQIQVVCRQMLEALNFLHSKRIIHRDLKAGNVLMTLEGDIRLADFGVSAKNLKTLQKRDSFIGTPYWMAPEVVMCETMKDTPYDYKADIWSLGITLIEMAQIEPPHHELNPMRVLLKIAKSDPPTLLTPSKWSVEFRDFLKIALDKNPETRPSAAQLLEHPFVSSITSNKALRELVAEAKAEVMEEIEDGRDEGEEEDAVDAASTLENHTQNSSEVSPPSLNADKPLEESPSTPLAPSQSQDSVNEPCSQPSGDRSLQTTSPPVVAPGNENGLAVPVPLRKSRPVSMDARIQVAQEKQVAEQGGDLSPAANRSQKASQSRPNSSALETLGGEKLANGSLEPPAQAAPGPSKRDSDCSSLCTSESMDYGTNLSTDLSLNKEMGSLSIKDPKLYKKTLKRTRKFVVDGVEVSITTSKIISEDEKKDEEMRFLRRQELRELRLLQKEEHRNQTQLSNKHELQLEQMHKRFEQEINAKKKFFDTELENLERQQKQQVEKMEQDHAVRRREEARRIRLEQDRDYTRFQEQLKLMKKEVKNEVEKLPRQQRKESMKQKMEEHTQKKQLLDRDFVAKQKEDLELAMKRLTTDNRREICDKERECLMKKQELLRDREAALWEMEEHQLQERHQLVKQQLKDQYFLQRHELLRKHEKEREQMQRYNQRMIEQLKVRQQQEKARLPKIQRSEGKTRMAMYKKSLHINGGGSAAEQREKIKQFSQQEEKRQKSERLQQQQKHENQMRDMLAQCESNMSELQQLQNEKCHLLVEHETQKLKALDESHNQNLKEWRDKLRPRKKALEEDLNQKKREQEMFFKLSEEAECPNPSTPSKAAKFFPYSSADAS

[7] = biological target: MAP kinase-activated protein kinase 3 (Homo sapiens) (UniProt Q16644); experiment: Activity of human MAPKAP-K3 kinase at 1 uM
[8] = biological target: Hepatocyte growth factor receptor (Homo sapiens) (UniProt P08581); experiment: Activity of human Met kinase at 1 uM; how it was run: as §1
[9] = biological target: Serine/threonine-protein kinase PAK 4 (Homo sapiens) (UniProt O96013); experiment: Activity of human PAK4 kinase at 1 uM
Chain of Serine/threonine-protein kinase PAK 4 (Homo sapiens) (O96013 whole entry, looked up): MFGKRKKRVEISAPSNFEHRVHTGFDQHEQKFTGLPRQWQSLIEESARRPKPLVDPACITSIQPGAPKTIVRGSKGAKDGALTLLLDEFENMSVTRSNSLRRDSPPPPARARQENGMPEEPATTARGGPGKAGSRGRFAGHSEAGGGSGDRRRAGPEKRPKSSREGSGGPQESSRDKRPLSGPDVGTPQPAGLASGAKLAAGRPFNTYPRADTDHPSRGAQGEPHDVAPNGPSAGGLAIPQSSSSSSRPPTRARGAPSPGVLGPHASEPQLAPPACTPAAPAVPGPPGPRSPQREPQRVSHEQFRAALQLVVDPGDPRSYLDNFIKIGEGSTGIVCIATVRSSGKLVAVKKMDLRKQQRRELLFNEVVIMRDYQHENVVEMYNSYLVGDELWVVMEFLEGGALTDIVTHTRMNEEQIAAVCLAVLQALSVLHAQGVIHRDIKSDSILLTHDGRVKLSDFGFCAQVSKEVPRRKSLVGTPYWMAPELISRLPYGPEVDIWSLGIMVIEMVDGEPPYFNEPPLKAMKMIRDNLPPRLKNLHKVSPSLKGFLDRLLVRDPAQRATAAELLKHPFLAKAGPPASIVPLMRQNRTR
How it was run: (§2)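 Single-point screen in a 226-kinase panel run by an outside service. Test compound at 1 μM with ATP at 10 μM in every assay. Other assay conditions are not given.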

[10] = biological target: Platelet-derived growth factor receptor alpha (Homo sapiens) (UniProt P16234); experiment: Activity of human PDGFRalpha kinase at 1 uM; how it was run: as §2
Chain of Platelet-derived growth factor receptor alpha (Homo sapiens) (P16234 whole entry): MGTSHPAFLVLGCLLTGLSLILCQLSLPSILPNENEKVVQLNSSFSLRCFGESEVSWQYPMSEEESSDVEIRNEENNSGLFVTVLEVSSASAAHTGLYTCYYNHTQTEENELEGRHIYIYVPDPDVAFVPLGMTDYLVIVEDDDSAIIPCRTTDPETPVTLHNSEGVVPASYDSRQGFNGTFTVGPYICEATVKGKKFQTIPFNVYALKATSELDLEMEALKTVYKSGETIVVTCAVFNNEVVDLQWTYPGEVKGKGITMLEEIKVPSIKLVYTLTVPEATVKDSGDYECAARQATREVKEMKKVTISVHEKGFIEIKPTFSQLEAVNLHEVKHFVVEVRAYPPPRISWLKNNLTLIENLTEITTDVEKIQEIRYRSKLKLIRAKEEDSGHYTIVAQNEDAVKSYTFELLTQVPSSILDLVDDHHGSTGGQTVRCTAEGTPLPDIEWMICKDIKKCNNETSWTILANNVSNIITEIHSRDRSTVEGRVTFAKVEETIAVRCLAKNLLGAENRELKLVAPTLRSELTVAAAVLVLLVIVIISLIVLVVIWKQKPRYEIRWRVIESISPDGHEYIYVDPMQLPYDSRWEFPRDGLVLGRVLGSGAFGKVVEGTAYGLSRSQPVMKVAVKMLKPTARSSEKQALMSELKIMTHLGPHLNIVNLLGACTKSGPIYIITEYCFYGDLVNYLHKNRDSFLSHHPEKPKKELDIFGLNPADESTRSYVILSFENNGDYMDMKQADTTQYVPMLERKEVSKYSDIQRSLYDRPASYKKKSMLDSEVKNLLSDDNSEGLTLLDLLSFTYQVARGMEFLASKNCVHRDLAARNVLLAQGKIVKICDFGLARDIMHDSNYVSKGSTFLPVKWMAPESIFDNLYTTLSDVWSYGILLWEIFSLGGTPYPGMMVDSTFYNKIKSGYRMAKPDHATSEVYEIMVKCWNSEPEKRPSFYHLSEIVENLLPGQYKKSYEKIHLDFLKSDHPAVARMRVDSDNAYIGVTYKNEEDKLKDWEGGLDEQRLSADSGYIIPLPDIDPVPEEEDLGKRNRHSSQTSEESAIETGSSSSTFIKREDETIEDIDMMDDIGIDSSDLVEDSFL

Homo sapiens = species on record: Homo sapiens; experiment: Activity of human PKA kinase at 1 uM; how it was run: as §2
[11] = biological target: RAC-beta serine/threonine-protein kinase (Homo sapiens) (UniProt P31751); experiment: Activity of human PKBbeta kinase at 1 uM; how it was run: as §2
Chain of RAC-beta serine/threonine-protein kinase (Homo sapiens) (P31751 whole entry): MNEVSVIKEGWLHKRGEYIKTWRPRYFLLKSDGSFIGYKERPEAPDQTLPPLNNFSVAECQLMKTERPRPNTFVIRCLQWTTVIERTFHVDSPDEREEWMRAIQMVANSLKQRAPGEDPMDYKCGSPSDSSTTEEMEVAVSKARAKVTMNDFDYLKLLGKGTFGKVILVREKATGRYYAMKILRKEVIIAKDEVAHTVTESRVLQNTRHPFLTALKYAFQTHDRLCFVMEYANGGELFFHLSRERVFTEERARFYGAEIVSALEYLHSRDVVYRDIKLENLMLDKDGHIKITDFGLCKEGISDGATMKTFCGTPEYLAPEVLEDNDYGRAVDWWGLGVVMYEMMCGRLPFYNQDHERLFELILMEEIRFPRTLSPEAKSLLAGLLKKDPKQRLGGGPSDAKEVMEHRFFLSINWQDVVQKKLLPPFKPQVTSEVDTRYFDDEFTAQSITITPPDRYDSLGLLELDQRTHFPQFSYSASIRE

[12] = biological target: Protein kinase C zeta type (Homo sapiens) (UniProt Q05513); experiment: Activity of human PKCzeta kinase at 1 uM; how it was run: as §2
[13] = biological target: cGMP-dependent protein kinase 1 (Homo sapiens) (UniProt Q13976); experiment: Activity of human PKG1alpha kinase at 1 uM; how it was run: as §1
Chain of cGMP-dependent protein kinase 1 (Homo sapiens) (Q13976 whole entry): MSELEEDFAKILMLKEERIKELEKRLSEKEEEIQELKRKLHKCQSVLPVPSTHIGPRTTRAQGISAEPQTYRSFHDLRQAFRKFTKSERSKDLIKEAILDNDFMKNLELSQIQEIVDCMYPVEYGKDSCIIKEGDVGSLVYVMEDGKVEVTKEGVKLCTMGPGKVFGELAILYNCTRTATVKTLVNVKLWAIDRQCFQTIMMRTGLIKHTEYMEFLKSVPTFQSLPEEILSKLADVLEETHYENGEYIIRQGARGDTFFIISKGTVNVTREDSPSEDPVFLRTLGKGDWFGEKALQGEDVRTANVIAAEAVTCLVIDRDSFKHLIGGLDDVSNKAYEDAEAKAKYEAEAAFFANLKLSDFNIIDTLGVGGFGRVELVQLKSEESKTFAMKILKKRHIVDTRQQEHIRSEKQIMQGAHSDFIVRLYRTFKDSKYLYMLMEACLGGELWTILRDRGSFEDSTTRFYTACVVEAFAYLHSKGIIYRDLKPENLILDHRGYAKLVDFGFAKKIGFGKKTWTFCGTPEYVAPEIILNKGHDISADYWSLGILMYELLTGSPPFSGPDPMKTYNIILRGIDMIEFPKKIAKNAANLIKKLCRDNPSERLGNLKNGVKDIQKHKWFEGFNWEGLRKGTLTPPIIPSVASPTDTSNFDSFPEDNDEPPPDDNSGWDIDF

[14] = biological target: Mitogen-activated protein kinase 14 (Homo sapiens) (UniProt Q16539); experiment: Activity of human SAPK2a kinase at 1 uM
How it was run: (§3)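 Single-concentration screen across a 226-kinase panel run by an outside provider; test compound at 1 μM with 10 μM ATP in every assay. Other conditions not detailed.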

[15] = test system: Mitogen-activated protein kinase 14 (Homo sapiens), Q16539 [T106M]; experiment: Activity of human SAPK2a T106M mutant kinase at 1 uM; how it was run: as §3
[16] = biological target: Serine/threonine-protein kinase Sgk1 (Homo sapiens) (UniProt O00141); experiment: Activity of human SGK kinase at 1 uM; how it was run: as §2
[17] = biological target: Tyrosine-protein kinase SYK (Homo sapiens) (UniProt P43405); experiment: Activity of human Syk kinase at 1 uM; how it was run: as §2
[18] = biological target: Mitogen-activated protein kinase 10 (Homo sapiens) (UniProt P53779); experiment: Activity of human JNK3 kinase at 1 uM; how it was run: as §1
[19] = biological target: BDNF/NT-3 growth factors receptor (Homo sapiens) (UniProt Q16620); experiment: Activity of human TrkB kinase at 1 uM; how it was run: as §3
[20] = biological target: Tyrosine-protein kinase Yes (Homo sapiens) (UniProt P07947); experiment: Activity of human Yes kinase at 1 uM; how it was run: as §3
[21] = biological target: Tyrosine-protein kinase ZAP-70 (Homo sapiens) (UniProt P43403); experiment: Activity of human ZAP70 kinase at 1 uM; how it was run: as §2
Chain of Tyrosine-protein kinase ZAP-70 (Homo sapiens) (P43403 whole entry): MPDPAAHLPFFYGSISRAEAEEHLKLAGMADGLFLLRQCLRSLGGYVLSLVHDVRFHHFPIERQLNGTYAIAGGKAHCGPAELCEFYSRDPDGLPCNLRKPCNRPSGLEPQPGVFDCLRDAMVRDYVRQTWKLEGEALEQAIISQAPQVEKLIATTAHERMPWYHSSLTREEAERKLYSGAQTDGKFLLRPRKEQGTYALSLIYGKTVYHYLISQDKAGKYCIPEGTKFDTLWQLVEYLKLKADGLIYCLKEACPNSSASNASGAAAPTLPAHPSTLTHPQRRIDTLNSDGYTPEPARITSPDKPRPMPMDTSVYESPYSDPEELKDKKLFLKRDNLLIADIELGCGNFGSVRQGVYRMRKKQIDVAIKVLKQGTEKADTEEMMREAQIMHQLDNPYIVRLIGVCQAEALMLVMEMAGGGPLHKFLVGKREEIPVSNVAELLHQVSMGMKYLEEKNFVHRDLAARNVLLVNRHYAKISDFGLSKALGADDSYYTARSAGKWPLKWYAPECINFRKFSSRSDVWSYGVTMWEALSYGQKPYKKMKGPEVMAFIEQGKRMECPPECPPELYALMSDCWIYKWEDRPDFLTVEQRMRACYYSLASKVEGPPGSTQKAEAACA

[22] = Inhibition of PKC by radioactive flashplate assay
Mus musculus [23] = experiment: Toxicity in human HCT116 cells xenografted into athymic nude NCR nu/nu mouse assessed as decrease in neutrophil count at 30 mg/kg, BID after 21 days; format: organism-based, HCT-116; design: dose 30 mg/kg; scale not given: the % may be the effect or the level left; settings: in vivo, 504 h
How it was run: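 Female athymic nude NCR nu/nu mice were given HCT-116 cells (1 × 10^6) s.c. in the right flank. Drug in 10% hydroxypropyl-β-cyclodextrin/5% sodium bicarbonate was given orally (QD or BID) for 21 days. Body weight loss was recorded at the end of treatment, and neutrophil counts were also followed for the BID regimen.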

Mus musculus [24] = experiment: Toxicity in human PC3 cells xenografted into athymic nude NCR nu/nu mouse assessed as decrease in body weight at 30 mg/kg, BID after 21 days; format: organism-based, PC-3; design: dose 30 mg/kg; scale not given: the % may be the effect or the level left; settings: in vivo, 504 h
How it was run: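 Male athymic nude NCR nu/nu mice were given PC-3 cells (2 × 10^6) s.c. in the right flank. Drug in 10% hydroxypropyl-β-cyclodextrin/5% sodium bicarbonate was given orally twice daily for 21 days. Average loss of initial body weight was recorded on day 21 of treatment.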

[25] = biological target: ALK tyrosine kinase receptor (Homo sapiens) (UniProt Q9UM73); experiment: Activity of human ALK kinase at 1 uM
[26] = biological target: Protein-tyrosine kinase 6 (Homo sapiens) (UniProt Q13882); experiment: Activity of human BRK kinase at 1 uM
[27] = biological target: Tyrosine-protein kinase BTK (Homo sapiens) (UniProt Q06187); experiment: Activity of human BTK kinase at 1 uM
[28] = biological target: Calcium/calmodulin-dependent protein kinase type IV (Homo sapiens) (UniProt Q16566); experiment: Activity of human CaMK4 kinase at 1 uM
Chain of Calcium/calmodulin-dependent protein kinase type IV (Homo sapiens) (Q16566 whole entry): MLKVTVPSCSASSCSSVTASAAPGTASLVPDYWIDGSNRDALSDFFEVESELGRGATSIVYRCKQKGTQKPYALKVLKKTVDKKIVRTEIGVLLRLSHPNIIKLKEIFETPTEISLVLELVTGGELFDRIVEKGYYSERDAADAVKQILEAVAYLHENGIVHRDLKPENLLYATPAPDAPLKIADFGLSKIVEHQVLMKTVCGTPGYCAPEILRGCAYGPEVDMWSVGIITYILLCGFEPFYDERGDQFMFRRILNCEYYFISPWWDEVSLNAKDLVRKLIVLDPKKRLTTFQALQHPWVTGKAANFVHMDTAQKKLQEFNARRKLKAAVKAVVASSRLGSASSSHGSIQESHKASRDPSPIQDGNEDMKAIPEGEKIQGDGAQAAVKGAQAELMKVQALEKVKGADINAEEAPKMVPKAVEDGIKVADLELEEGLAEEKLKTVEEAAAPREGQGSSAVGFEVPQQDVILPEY

[29] = biological target: Cyclin-dependent kinase 2/cyclin A (Homo sapiens) (UniProt P24941+P20248+P78396); experiment: Activity of human CDK2/cyclin A kinase at 1 uM; format: protein-complex assay
PC-3 [30] = experiment: Induction of apoptosis in human PC3 cells assessed as PARP cleavage at 0.25 uM after 24 hrs by Western blot method; format: functional, cell-based
PC-3 [31] = experiment: Induction of apoptosis in human PC3 cells assessed as PARP cleavage at 4 uM after 24 hrs by Western blot method; format: functional, cell-based
Calu-6 = experiment: Antiproliferative activity against human Calu6 cells after 96 hrs by BrdU cell proliferation ELISA; format: functional, cell-based; settings: Calu-6, 96 h
How it was run: (§4)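 BrdU incorporation proliferation assay on cultured human tumor lines; IC50 values derived from growth inhibition.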

PC-3 [32] = experiment: Antiproliferative activity against human PC3 cells after 96 hrs by BrdU cell proliferation ELISA; format: functional, cell-based; settings: PC-3, 96 h; how it was run: as §4
PC-3 [33] = experiment: Cell cycle arrest in human PC3 cells by accumulation at G1 phase at 4 uM after 24 hrs by flow cytometry relative to control; format: functional
How it was run: (§5)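 DNA content profiles by flow cytometry of PC-3 prostate tumor cells exposed to drug diluted in DMSO for 24 or 48 h. Phase distribution was compared with DMSO-treated control cells.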

PC-3 [34] = experiment: Cell cycle arrest in human PC3 cells by accumulation at G1 phase at 1 uM after 48 hrs by flow cytometry relative to control; format: functional; how it was run: as §5
PC-3 [35] = experiment: Cell cycle arrest in human PC3 cells by accumulation at G1 phase at 4 uM after 48 hrs by flow cytometry relative to control; format: functional; how it was run: as §5
PC-3 [36] = experiment: Cell cycle arrest in human PC3 cells by accumulation at S phase at 4 uM after 48 hrs by flow cytometry relative to control; format: functional; how it was run: as §5
PC-3 [37] = experiment: Cell cycle arrest in human PC3 cells by accumulation at >4N phase at 4 uM after 48 hrs by flow cytometry relative to control; format: functional

Activity [1]: 67%
Activity [2]: 35%
Activity [3]: 69%
Activity [4]: 109%
Activity [5]: 110%
Activity [6]: 95%
Activity [7]: 104%
Activity [8]: 140%
Activity [9]: 96%
Activity [10]: 110%
Activity (Homo sapiens): 100%
Activity [11]: 104%
Activity [12]: 99%
Activity [13]: 103%
Activity [14]: 105%
Activity [15]: 130%
Activity [16]: 99%
Activity [17]: 99%
Activity [18]: 125%
Activity [19]: 112%
Activity [20]: 20%
Activity [21]: 96%
IC50 [22]: > 100000 nM
Activity [25]: 95%
Activity [26]: 104%
Activity [27]: 90%
Activity [28]: 104%
Activity [29]: 96%
IC50 (Calu-6): 220 nM
IC50 (PC-3 [32]): 790 nM
SMILES: O=C(O)c1ccc(Nc2ncc3c(n2)-c2ccc(Cl)cc2C(c2c(F)cccc2F)=NC3)cc1 [MLN-8054]
Activity (Mus musculus [23]): 73%
Activity (Mus musculus [24]): 5.4%
Activity (PC-3 [30]): Active
Activity (PC-3 [31]): Active
Activity (PC-3 [33]): 23%
Activity (PC-3 [34]): 23%
Activity (PC-3 [35]): 12.9%
Activity (PC-3 [36]): 4.9%
Activity (PC-3 [37]): 21.4%
